target: T1, UniProt Q8VGV7; settings: stereoisomer not certain
T1 sequence (whole entry): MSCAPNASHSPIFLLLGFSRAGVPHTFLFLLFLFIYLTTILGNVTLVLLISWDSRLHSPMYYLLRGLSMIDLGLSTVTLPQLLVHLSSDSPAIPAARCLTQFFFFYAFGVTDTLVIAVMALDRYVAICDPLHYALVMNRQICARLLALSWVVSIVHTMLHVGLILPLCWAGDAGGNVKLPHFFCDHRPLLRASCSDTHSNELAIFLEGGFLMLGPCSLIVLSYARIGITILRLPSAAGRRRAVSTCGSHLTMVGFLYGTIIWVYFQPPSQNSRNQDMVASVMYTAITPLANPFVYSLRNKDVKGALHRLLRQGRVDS
Procedure, shortened: (§1)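 Assay methods differ from source to source, frequently being transient luciferase assays in mammalian cell lines. For each receptor–molecule pair, the label responsive (active) applies when the original authors judged the measured signal statistically different from baseline, and non-responsive (inactive) applies otherwise.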

| SMILES | odorant receptor agonist call |
| --- | --- |
| O=C([O-])CCCCCCC(=O)[O-].[H+].[H+] | inactive |
| CCSCC | inactive |
| CC(C)=C1CCC(C)CC1=O (centres undefined) | inactive |
| C=CC(=O)CCCCC | inactive |
| CCCCCCCCOC=O | inactive |
| CC(CC=O)CCCC(C)(C)O (centres undefined) | inactive |
| CC(=O)OCc1ccc2c(c1)OCO2 | inactive |
| CCCCCCC(C=O)=Cc1ccccc1 | inactive |
| COC(OC)c1ccccc1 | inactive |
| CCCCCCCCC=CC=O | inactive |
| CC=CC(=O)C1=C(C)CCCC1(C)C | inactive |
| CCCC(C)C(=O)OCC (centres undefined) | inactive |
| CCOC(=O)CC(C)C | inactive |
| CCCCCC=CCCC=O | inactive |
| CCc1ccccc1O | inactive |
| O=C(O)CCCCCBr | inactive |

| SMILES | odorant receptor agonist call |
| --- | --- |
| OCC=Cc1ccccc1 | inactive |
| Cc1occc1SSc1ccoc1C | inactive |
| Cc1ccc(C(C)C)c(O)c1 | inactive |
| Cc1ccc(OC(=O)C(C)C)cc1 | inactive |
| OCCCCCCCCCO | inactive |
| CCCO | inactive |
| CCCCCC(C=O)=Cc1ccccc1 | inactive |
| C=C1C2CCC(C2)C1(C)C (centres undefined) | inactive |
| CCSSCC | inactive |
| CCC=CCCC=CC=O | inactive |
| COc1ccccc1 | inactive |
| CCCCCC(=Cc1ccccc1)C(OC)OC | inactive |
| CSSSC | inactive |
| CC=C(C)C=O | inactive |
| Cc1c(C)c(C)c(C=O)c(C)c1C | inactive |
| CCCCCCC(=O)OCCCC | inactive |

target: T2, UniProt Q8VGX3; settings: stereoisomer not certain
T2 sequence (whole entry): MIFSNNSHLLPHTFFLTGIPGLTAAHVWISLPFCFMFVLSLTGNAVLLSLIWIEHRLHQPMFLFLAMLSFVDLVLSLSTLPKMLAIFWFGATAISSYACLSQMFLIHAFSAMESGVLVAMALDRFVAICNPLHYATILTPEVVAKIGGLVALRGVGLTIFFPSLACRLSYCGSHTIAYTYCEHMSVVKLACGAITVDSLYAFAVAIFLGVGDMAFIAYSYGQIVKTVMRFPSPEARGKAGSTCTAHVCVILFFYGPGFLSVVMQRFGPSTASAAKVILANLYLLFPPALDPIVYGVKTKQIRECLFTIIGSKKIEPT
Procedure, shortened: as §1

| SMILES | odorant receptor agonist call |
| --- | --- |
| O=C([O-])CCCCCCC(=O)[O-].[H+].[H+] | inactive |
| CCSCC | inactive |
| CC(C)=C1CCC(C)CC1=O (centres undefined) | inactive |
| C=CC(=O)CCCCC | inactive |
| CCCCCCCCOC=O | inactive |
| CC(CC=O)CCCC(C)(C)O (centres undefined) | inactive |
| CC(=O)OCc1ccc2c(c1)OCO2 | inactive |
| CCCCCCC(C=O)=Cc1ccccc1 | inactive |
| COC(OC)c1ccccc1 | inactive |
| CCCCCCCCC=CC=O | inactive |
| CC=CC(=O)C1=C(C)CCCC1(C)C | inactive |
| CCCC(C)C(=O)OCC (centres undefined) | inactive |
| CCOC(=O)CC(C)C | inactive |
| CCCCCC=CCCC=O | inactive |
| CCc1ccccc1O | inactive |
| O=C(O)CCCCCBr | inactive |

| SMILES | odorant receptor agonist call |
| --- | --- |
| OCC=Cc1ccccc1 | inactive |
| Cc1occc1SSc1ccoc1C | inactive |
| Cc1ccc(C(C)C)c(O)c1 | active |
| Cc1ccc(OC(=O)C(C)C)cc1 | inactive |
| OCCCCCCCCCO | inactive |
| CCCO | inactive |
| CCCCCC(C=O)=Cc1ccccc1 | inactive |
| C=C1C2CCC(C2)C1(C)C (centres undefined) | inactive |
| CCSSCC | inactive |
| CCC=CCCC=CC=O | inactive |
| COc1ccccc1 | inactive |
| CCCCCC(=Cc1ccccc1)C(OC)OC | inactive |
| CSSSC | inactive |
| CC=C(C)C=O | inactive |
| Cc1c(C)c(C)c(C=O)c(C)c1C | inactive |
| CCCCCCC(=O)OCCCC | inactive |
